≈ marks a conversion by molar mass, not a printed value. One block for each molecule: values may come before it. Calls of active or inactive are those of the source. No cut-off for these calls is given here.
Assays:
[1] = Cytotoxicity against human HL7702 cells assessed as cell survival rate at 10 uM incubated for 24 hrs by MTT assay; type: cell-based; conditions: HL7702 (L02) cells, read-out: Activity
Summary of the method: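 HL-7702 human normal hepatic cells exposed to 10 μM compound for 24 h; viability measured by MTT assay and given as survival rate, mean ± SD of three experiments.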

[2] = tested on: RAW264.7; test: Antiinflammatory activity in mouse RAW264.7 cells assessed as decrease in LPS-induced IL-6 secretion at 10 microM incubated for 30 mins followed by LPS stimulation and measured after 24 hrs by ELISA relative to control; type: functional; conditions: RAW264.7, 24.5 h, time 1470 min
Summary of the method: (§1)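 RAW264.7 cells in DMEM with 10% FBS at 37 °C, 5% CO₂; pretreated with 10 μM for 30 min, then LPS 0.5 μg/mL for 24 h. Medium TNF-α and IL-6 measured by ELISA and normalized to total protein of viable cells; percent inhibition, mean ± SD of three experiments.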

[3] = tested on: RAW264.7; test: Antiinflammatory activity in mouse RAW264.7 cells assessed as decrease in LPS-induced TNF-alpha secretion at 10 microM incubated for 30 mins followed by LPS stimulation and measured after 24 hrs by ELISA relative to control; type: functional; conditions: RAW264.7, 24.5 h, time 1470 min; summary of the method: as §1
[4] = Octanol-water partition coefficient, logP of compound; type: physicochemical
[5] = tested on: RAW264.7; test: (§2) Cytotoxicity against mouse RAW264.7 cells assessed as cell survival rate at 10 uM; type: cell-based; conditions: raw264.7, 10 µM
[6] = as §2; type: cell-based; conditions: RAW264.7 cells, read-out: Activity
[7] = tested on: BEAS-2B; test: Antiinflammatory activity in human BEAS-2B cells assessed as reduction in LPS-induced VCAM-1 mRNA expression incubated for 30 mins followed by LPS stimulation and measured after 24 hrs by qRT-PCR analysis; type: functional, cell-based; conditions: dose 10-20 µM, time 1470.0 min
Summary of the method: (§3)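 Beas-2B cells seeded at 7.0×10^5/plate overnight at 37 °C, 5% CO₂; pretreated with 10 μM for 30 min, then LPS 1 μg/mL for 24 h. Total RNA extracted with TRIZOL; two-step SYBR Green RT-qPCR. Expressed as percent of LPS control; mean ± SEM of three independent experiments.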

[8] = tested on: Rattus norvegicus; test: Antiinflammatory activity against LPS-induced acute lung injury rat model assessed as reduction in CD-68 stained macrophage numbers in lungs at 10 to 20 mg/kg administered before LPS instillation and measured after 6 hrs by immunohistochemical analysis; type: functional, organism-based; conditions: dose 10-20 mg/kg
Summary of the method: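 Lung sections from rats given intratracheal LPS, pretreated at 10 or 20 mg/kg, killed 6 h after LPS; immunohistochemistry for the macrophage marker CD68, with CD68-positive cells counted.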

[9] = Aqueous kinetic solubility of compound at pH 7.4; type: physicochemical; conditions: read-out: Kinetic_solubility
[10] = tested on: RAW264.7; test: Antiinflammatory activity in mouse RAW264.7 cells assessed as decrease in LPS-induced IL-6 secretion incubated for 30 mins followed by LPS stimulation and measured after 24 hrs by ELISA; type: functional, cell-based; conditions: dose 1-10 µM, time 1470.0 min
Summary of the method: (§4)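 RAW264.7 cells seeded at 4.0×10^5/plate overnight; pretreated at 1, 2.5, 5 or 10 μM for 30 min, then with or without LPS 0.5 μg/mL for 24 h. Medium IL-6 and TNF-α measured by ELISA and normalized to total protein; percent of LPS control, mean ± SEM of three independent experiments.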

[11] = tested on: Rattus norvegicus; test: Antiinflammatory activity against LPS-induced acute lung injury rat model assessed as reduction in IL-6 level in serum at 10 to 20 mg/kg administered before LPS instillation and measured after 6 hrs by ELISA; type: functional, organism-based; conditions: dose 10-20 mg/kg
Summary of the method: (§5)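 Rats given intratracheal LPS after pretreatment at 10 or 20 mg/kg; killed 6 h after LPS under anaesthesia; BALF and lung collected. BALF IL-6 and TNF-α measured by ELISA in BALF supernatant; serum IL-6 measured; BALF total cells counted; lung MPO activity and TNF-α immunostaining assessed.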

[12] = tested on: Rattus norvegicus; test: Antiinflammatory activity against LPS-induced acute lung injury rat model assessed as reduction in TNF-alpha level in BALF at 10 to 20 mg/kg administered before LPS instillation and measured after 6 hrs by ELISA; type: functional, organism-based; conditions: dose 10-20 mg/kg; summary of the method: as §5
[13] = tested on: Rattus norvegicus; test: Antiinflammatory activity against LPS-induced acute lung injury rat model assessed as decrease in neutrophil infiltration in lungs by measuring decrease in MPO activity at 10 to 20 mg/kg administered before LPS instillation and measured after 6 hrs; type: functional, organism-based; conditions: dose 10-20 mg/kg; summary of the method: as §5
[14] = tested on: Rattus norvegicus; test: Antiinflammatory activity against LPS-induced acute lung injury rat model assessed as reduction in IL-6 level in BALF at 10 to 20 mg/kg administered before LPS instillation and measured after 6 hrs by ELISA; type: functional, organism-based; conditions: dose 10-20 mg/kg; summary of the method: as §5
[15] = tested on: Rattus norvegicus; test: Antiinflammatory activity against LPS-induced acute lung injury rat model assessed as reduction in total protein content in BALF at 10 to 20 mg/kg administered before LPS instillation and measured after 6 hrs by BCA protein assay; type: functional, organism-based; conditions: dose 10-20 mg/kg
Summary of the method: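 Left lung lavaged with saline (3 × 1.5 mL) 6 h after intratracheal LPS in rats pretreated at 10 or 20 mg/kg; lavage spun at 1000 rpm for 10 min; supernatant protein measured by BCA assay.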

[16] = tested on: Rattus norvegicus; test: Antiinflammatory activity against LPS-induced acute lung injury rat model assessed as reduction in TNFalpha expression in lung tissue at 10 to 20 mg/kg administered before LPS instillation and measured after 6 hrs by immunohistochemical analysis; type: functional, organism-based; conditions: dose 10-20 mg/kg; summary of the method: as §5
[17] = tested on: BEAS-2B; test: Antiinflammatory activity in human BEAS-2B cells assessed as reduction in LPS-induced IL-6 mRNA expression incubated for 30 mins followed by LPS stimulation and measured after 24 hrs by qRT-PCR analysis; type: functional, cell-based; conditions: dose 10-20 µM, time 1470.0 min; summary of the method: as §3
[18] = tested on: Mus musculus; test: Antiinflammatory activity against LPS-induced septic shock C57BL/6 mouse model assessed as proportion of died animals at 10 mg/kg, iv administered daily before LPS administration and monitored for 7 days (reference value: 100%); type: functional; conditions: time 7 day
Summary of the method: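 Male C57BL/6 mice, n = 10 per group, were given the test agent as its hydrochloride salt (10 mg/kg IV) or saline vehicle. LPS (20 mg/kg IP) was injected afterwards. Survival was recorded every 24 h for 7 days after LPS.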

[19] = tested on: BEAS-2B; test: Antiinflammatory activity in human BEAS-2B cells assessed as reduction in LPS-induced TNFalpha mRNA expression incubated for 30 mins followed by LPS stimulation and measured after 24 hrs by qRT-PCR analysis; type: functional, cell-based; conditions: dose 10-20 µM, time 1470.0 min; summary of the method: as §3
[20] = tested on: Rattus norvegicus; test: Antiinflammatory activity against LPS-induced acute lung injury rat model assessed as reduction in lung edema at 10 to 20 mg/kg administered before LPS instillation and measured after 6 hrs by hematoxylin and eosin staining based microscopic analysis; type: functional, organism-based; conditions: dose 10-20 mg/kg
Summary of the method: (§6)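 Rats pretreated at 10 or 20 mg/kg, then intratracheal LPS; lungs taken 6 h later, fixed in 4% paraformaldehyde, paraffin-embedded, cut at 5 μm, stained with hematoxylin-eosin, and examined by light microscopy for edema, hemorrhage, cell infiltration and epithelial/endothelial damage.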

[21] = tested on: Rattus norvegicus; test: (§7) Antiinflammatory activity against LPS-induced acute lung injury rat model assessed as reduction in inflammatory cell infiltration in lungs at 10 to 20 mg/kg administered before LPS instillation and measured after 6 hrs by hematoxylin and eosin staining based microscopic analysis; type: functional, organism-based; conditions: dose 10-20 mg/kg; summary of the method: as §6
[22] = tested on: Rattus norvegicus; test: Antiinflammatory activity against LPS-induced acute lung injury rat model assessed as reduction in alveolar hemorrhage in lungs at 10 to 20 mg/kg administered before LPS instillation and measured after 6 hrs by hematoxylin and eosin staining based microscopic analysis; type: functional, organism-based; conditions: dose 10-20 mg/kg; summary of the method: as §6
[23] = Chemical stability of compound in PBS buffer containing 5% DMSO at pH 7.4 measured every 5 mins for 25 mins by UV-Vis absorption spectral analysis; type: physicochemical; conditions: pH 7.4, 25 min
Summary of the method: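 Compound diluted from 1 mM stock in phosphate buffer pH 7.4 containing 5% DMSO; UV-visible spectra recorded from 250 to 600 nm at 25 °C in a 1 cm quartz cuvette, every 5 min for 25 min.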

[24] = tested on: RAW264.7; test: Antiinflammatory activity in mouse RAW264.7 cells assessed as decrease in LPS-induced TNF-alpha secretion incubated for 30 mins followed by LPS stimulation and measured after 24 hrs by ELISA; type: functional, cell-based; conditions: dose 1-10 µM, time 1470.0 min; summary of the method: as §4
[25] = tested on: Rattus norvegicus; test: Antiinflammatory activity against LPS-induced acute lung injury rat model assessed as reduction in total cells in BALF at 10 to 20 mg/kg administered before LPS instillation and measured after 6 hrs; type: functional, organism-based; conditions: dose 10-20 mg/kg; summary of the method: as §5
[26] = tested on: Rattus norvegicus; test: Antiinflammatory activity against LPS-induced acute lung injury rat model assessed as reduction in lung wet/dry ratio at 10 to 20 mg/kg administered before LPS instillation and measured after 6 hrs; type: functional, organism-based; conditions: dose 10-20 mg/kg
Summary of the method: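 Edema index in rats killed 6 h after intratracheal LPS, with pretreatment at 10 or 20 mg/kg: right upper lung lobe excised, blotted and weighed wet, then dried at 65 °C for 48 h and reweighed; wet/dry weight ratio calculated.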

[27] = tested on: BEAS-2B; test: Antiinflammatory activity in human BEAS-2B cells assessed as reduction in LPS-induced IL-1beta mRNA expression incubated for 30 mins followed by LPS stimulation and measured after 24 hrs by qRT-PCR analysis; type: functional, cell-based; conditions: dose 10-20 µM, time 1470.0 min; summary of the method: as §3
[28] = tested on: Rattus norvegicus; test: as §7, with “in destruction of epithelial and endothelial” for “in inflammatory”, “cell structure” for “cell infiltration”; type: functional, organism-based; conditions: dose 10-20 mg/kg; summary of the method: as §6

logP [4]: 4.08
SMILES: C=CCc1cc(/C=C2\CN(C3CC3)C/C(=C\c3ccc(N(CC)CC)cc3)C2=O)ccc1O
viability at 24 h, 10 µM [1]: 94%
inhibition at 10 µM [2]: 71.9%
inhibition at 10 µM [3]: 32.1%

SMILES: C=CCc1cc(/C=C2\CN(C(=O)c3ccc(F)cc3)C/C(=C\c3ccc(O)c(CC=C)c3)C2=O)ccc1O
viability at 24 h, 10 µM [1]: 78%
Activity [5]: Non-Toxic
inhibition at 10 µM [2]: 86.8%

SMILES: C=CCc1cc(/C=C2\CN(C(=O)c3c(Cl)cccc3Cl)C/C(=C\c3ccc(O)c(CC=C)c3)C2=O)ccc1O
viability at 24 h, 10 µM [1]: 79.6%
Activity [5]: Non-Toxic
inhibition at 10 µM [2]: 79.6%

SMILES: C=CCc1cc(/C=C2\CN(Cc3ccccc3)C/C(=C\c3ccc(O)c(CC=C)c3)C2=O)ccc1O
viability at 24 h, 10 µM [1]: 62.1%
viability at 10 µM [6]: < 70%
inhibition at 10 µM [2]: 45.8%

SMILES: C=CCc1cc(/C=C2\CN(C3CC3)C/C(=C\c3ccc(N4CCN(C)CC4)cc3)C2=O)ccc1O
Activity [7]: Dose-dependent effect
viability at 24 h, 10 µM [1]: 90.3%
Activity [8]: Active
inhibition at 10 µM [2]: 83.3%
inhibition at 10 µM [3]: 43.8%
solubility kinetic [9]: 22.5 mg/mL (≈ 47.9 mM)
inhibition [10]: Dose-dependent effect
Activity [11]: Active
Activity [12]: Active
Activity [13]: Active
Activity [14]: Active
Activity [15]: Active
Activity [16]: Active
Activity [17]: Dose-dependent effect
Activity [18]: 50%
Activity [19]: Dose-dependent effect
Activity [20]: Active
Activity [21]: Active
Activity [22]: Active
Stabilty [23]: Stable
inhibition [24]: Dose-dependent effect
Activity [25]: Active
Activity [26]: Active
Activity [27]: Dose-dependent effect
logP [4]: 3.48
Activity [28]: Active

SMILES: C=CCc1cc(/C=C2\CNC/C(=C\c3ccc(O)c(CC=C)c3)C2=O)ccc1O
viability at 24 h, 10 µM [1]: 77.9%
Activity [5]: Non-Toxic
inhibition at 10 µM [2]: 44.4%

SMILES: C=CCc1cc(/C=C2\CN(CCC)C/C(=C\c3ccc(O)c(CC=C)c3)C2=O)ccc1O
viability at 24 h, 10 µM [1]: 75.2%
Activity [5]: Non-Toxic
inhibition at 10 µM [2]: 76.1%

Stabilty [23]: Stable
SMILES: C=CCc1cc(/C=C2\CN(C3CC3)C/C(=C\c3ccc(O)c(CC=C)c3)C2=O)ccc1O
viability at 24 h, 10 µM [1]: 76.2%
Activity [5]: Non-Toxic
inhibition at 10 µM [2]: 77.5%
inhibition at 10 µM [3]: 39.5%
inhibition [10]: Dose-dependent effect
inhibition [24]: Dose-dependent effect

SMILES: C=CCc1cc(/C=C2\CN(C(=O)c3ccc(Cl)cc3)C/C(=C\c3ccc(O)c(CC=C)c3)C2=O)ccc1O
viability at 24 h, 10 µM [1]: 66.2%
viability at 10 µM [6]: < 70%
inhibition at 10 µM [2]: 89.2%

— ChEMBL document CHEMBL4715721, “Synthesis and optimization of novel allylated mono-carbonyl analogs of curcumin (MACs) act as potent anti-inflammatory agents against LPS-induced acute lung injury (ALI) in rats” (Eur J Med Chem, 2016)
